The record followed here is ChEMBL document CHEMBL5226332, “Amino-Substituted 3-Aryl- and 3-Heteroarylquinolines as Potential Antileishmanial Agents” (J Med Chem, 2021).

For orientation: Cmax means the highest concentration seen after dosing. As a reminder, the AUC is concentration integrated over time. One may read the Vd as a proportionality between amount in the body and measured concentration, not a real space. In general, Tmax refers to the time at which the peak concentration occurs.

What all share (assay type): ADME, organism-based
Common to all, as to details: in vivo

Data set [1] is described as follows: Cmax in BALB/c mouse at 10 mg/kg, iv measured after 24 hrs by LC/MS analysis. Also on record: time 24 hrs, dose 10 mg/kg, route iv. The essentials: (§1)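 Mice given one 10 mg/kg dose by IV, oral or IP route; parent and monomethyl metabolite measured in plasma. Oral dose given in 10/10/40/39 EtOH/PG/PEG400/PBS (pH 7.4) plus 1% w/v HβCD. Vd is steady-state for IV and apparent for the other routes.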

The nature of data set [2]: AUC in BALB/c mouse at 10 mg/kg, iv measured after 24 hrs by LC/MS analysis. Also on record: dose 10 mg/kg, time 24 hrs, route iv. The procedure, abridged:
as §1

Data set [3] can be described thus: Volume of distribution in BALB/c mouse at 10 mg/kg, iv measured after 24 hrs by LC/MS analysis. The essentials: as §1
Data set [4] in a line: Cmax in BALB/c mouse at 10 mg/kg, po measured after 24 hrs by LC/MS analysis. Details: dose 10 mg/kg, time 24 hrs, route po. The procedure, abridged: as §1
Data set [5] is described as follows: Tmax in BALB/c mouse at 10 mg/kg, po measured after 24 hrs by LC/MS analysis. The essentials:
as §1

A short description of data set [6]: AUC in BALB/c mouse at 10 mg/kg, po measured after 24 hrs by LC/MS analysis. Also on record: time 24 hrs, dose 10 mg/kg, route po. The essentials:
as §1

Data set [7] in a line: Cmax in BALB/c mouse at 10 mg/kg, ip measured after 24 hrs by LC/MS analysis. Also on record: dose 10 mg/kg, time 24 hrs, route ip. The procedure, abridged:
as §1

A short description of data set [8]: AUC in BALB/c mouse at 10 mg/kg, ip measured after 24 hrs by LC/MS analysis. Details: dose 10 mg/kg, time 24 hrs, route ip. The procedure, abridged:
as §1

On to `CN(C)c1ccc2cc(-c3cc(Cl)cc(Cl)c3)c(N)nc2c1`, for which the highest level in data set [1] (Cmax) was 741 nM. In data set [2], the AUC was determined as 3.91 µM·h. The same compound registered a volume of distribution (Vd) in data set [3] of 25.9 L/kg.

In the case of `CN(C)c1ccc2cc(-c3cn(C)c4ccccc34)c(N)nc2c1`, the Cmax in data set [1] is 2840 nM; in data set [4], 1000 nM; in data set [7] it was 3170 nM. The AUC came out at 5.95 µM·h in data set [2], 0.921 µM·h in data set [6] and 3.81 µM·h in data set [8]. In data set [3], this compound registered a Vd of 9.88 L/kg. Also, the time to peak (Tmax) in data set [5] stood at 6 min.
